Values joined by “and” are separate entries in the source; they are usually repeats but may differ in a detail not shown here. Equal values may be shown once.
Assays:
Type in all cases: toxicity, cell-based
Fibroblast [1] = assay: Multiplex assay against human fibroblast; settings: 10 µM, compound concentration 10 uM
How it was run: (§1)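 With compound added, live cells were imaged on a CQ1 microscope at 37°C and 5% CO2; staining with Hoechst33342, BioTracker Green Microtubule Cytoskeleton Dye, MitoTracker Red and Annexin V Alexa Fluor 680 had been done at seeding. The CellPathfinder machine-learning gating scheme split cells into Hoechst high-intensity objects or normal cells, normal cells into healthy, pyknosed or fragmented nuclei, and pyknosed cells into mitotic or apoptotic. The tubulin, mitochondrial-mass and membrane-permeability phenotypes are per cents of healthy-nucleus cells.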

Fibroblast [2] = assay: Incucyte cell viability with human fibroblast; settings: 10 µM, compound concentration 10 uM; note: filed as whole numbers so only -1 and 0 and 1 occur
HEK-293T [3] = assay: Multiplex assay against HEK293T; settings: human, 10 µM, compound concentration 10 uM; how it was run: as §1;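 for Population Tubulin-Different-Phenotype (%): share of the cells with healthy nuclei that show this phenotype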
U2OS = assay: Incucyte cell viability with U2OS; settings: human, 10 µM, compound concentration 10 uM; note: filed as whole numbers so only -1 and 0 and 1 occur
HEK-293T [4] = assay: Incucyte cell viability with HEK293T; settings: human, 10 µM, compound concentration 10 uM; note: filed as whole numbers so only -1 and 0 and 1 occur
[5] = 0 h, replicate number 1, timepoint 0 hours
[6] = 6 h, replicate number 1, timepoint 6 hours
[7] = 12 h, replicate number 1, timepoint 12 hours
[8] = 12 h, replicate number 2, timepoint 12 hours
[9] = 18 h, replicate number 1, timepoint 18 hours
[10] = 24 h, replicate number 1, timepoint 24 hours

## C#Cc1cccc(Nc2ncnc3cc(OCCOC)c(OCCOC)cc23)c1 [ERLOTINIB]
Fibroblast [1]; 12 h, replicate 1
  Population Apoptotic (%): 59% and 66%
  Population Fragmented Nuclei (%): 22% and 24% and 20%
  Population Healthy Nuclei (%): 35% and 58% and 62%
  Population Hoechst High Intensity Objects (%): 10% and 11% and 15%
  Population Mitotic Cells (%): 40% and 33% and 29%
  Population Normal (%): 89% and 88% and 84%
  Population Pyknosed Nuclei (%): 41% and 16%
  Total Cell Count: 125 and 263 and 267
Fibroblast [1]; 12 h, replicate 2
  Population Membrane Permeable-Phenotype (%): 10% and 9% and 13%
  Population Normal (%): 57% and 66% and 91%
Fibroblast [1]; 24 h, replicate 1
  Population Apoptotic (%): 60% and 66%
  Population Fragmented Nuclei (%): 23% and 27% and 21%
  Population Healthy Nuclei (%): 46% and 52% and 60%
  Population Hoechst High Intensity Objects (%): 22% and 12% and 19%
  Population Mitotic Cells (%): 40% and 39% and 33%
  Population Normal (%): 77% and 87% and 80%
  Population Pyknosed Nuclei (%): 30% and 19% and 18%
  Total Cell Count: 127 and 268 and 287
Fibroblast [1]; 24 h, replicate 2
  Population Apoptotic (%): 100% and 57% and 75%
  Population Hoechst High Intensity Objects (%): 28% and 38%
  Population Normal (%): 71% and 61%
  Population Pyknosed Nuclei (%): 10% and 16%
Fibroblast [1]; 48 h, replicate 1
  Population Apoptotic (%): 87%
  Population Fragmented Nuclei (%): 41%
  Population Healthy Nuclei (%): 41%
  Population Hoechst High Intensity Objects (%): 16%
  Population Membrane Permeable-Phenotype (%): 23%
  Population Mitochondria Different-Phenotype (%): 33%
  Population Mitotic Cells (%): 12%
  Population Normal (%): 83%
  Population Pyknosed Nuclei (%): 17%
  Population Tubulin-Different-Phenotype (%): 89%
  Total Cell Count: 113
Fibroblast [1]; 48 h, replicate 2
  Population Apoptotic (%): 50%
  Population Fragmented Nuclei (%): 28%
  Population Healthy Nuclei (%): 62%
  Population Hoechst High Intensity Objects (%): 23%
  Population Membrane Permeable-Phenotype (%): 19%
  Population Mitochondria Different-Phenotype (%): 19%
  Population Mitotic Cells (%): 50%
  Population Normal (%): 76%
  Population Pyknosed Nuclei (%): 9%
  Population Tubulin-Different-Phenotype (%): 95%
  Total Cell Count: 86
Fibroblast [2]; [5]
  Growth Rate: 0
Fibroblast [2]; [6]
  Growth Rate: 0
Fibroblast [2]; [7]
  Growth Rate: 0
Fibroblast [2]; [8]
  Growth Rate: 1
Fibroblast [2]; [9]
  Growth Rate: 0
Fibroblast [2]; [10]
  Growth Rate: 0
HEK-293T [3]; 12 h, replicate 1
  Population Apoptotic (%): 61% and 22% and 23%
  Population Fragmented Nuclei (%): 11% and 22% and 20%
  Population Healthy Nuclei (%): 23% and 55% and 63%
  Population Hoechst High Intensity Objects (%): 14% and 12%
  Population Membrane Permeable-Phenotype (%): 8% and 18% and 7%
  Population Mitotic Cells (%): 38% and 77% and 76%
  Population Normal (%): 85% and 87%
  Total Cell Count: 229 and 602 and 657
HEK-293T [3]; 12 h, replicate 2
  Population Fragmented Nuclei (%): 12% and 6% and 7%
  Population Hoechst High Intensity Objects (%): 5% and 2%
  Population Mitotic Cells (%): 49% and 88% and 94%
  Population Normal (%): 94% and 97%
HEK-293T [3]; 24 h, replicate 1
  Population Fragmented Nuclei (%): 10% and 13% and 15%
  Population Healthy Nuclei (%): 31% and 68% and 74%
  Population Hoechst High Intensity Objects (%): 16% and 12% and 8%
  Population Mitotic Cells (%): 29% and 68% and 78%
  Population Normal (%): 83% and 87% and 91%
  Total Cell Count: 250 and 573 and 727
HEK-293T [3]; 24 h, replicate 2
  Population Healthy Nuclei (%): 38% and 82% and 70%
  Population Hoechst High Intensity Objects (%): 2% and 3%
  Population Normal (%): 97% and 96%
HEK-293T [3]; 48 h, replicate 1
  Population Apoptotic (%): 64%
  Population Fragmented Nuclei (%): 20%
  Population Healthy Nuclei (%): 22%
  Population Hoechst High Intensity Objects (%): 20%
  Population Membrane Permeable-Phenotype (%): 2%
  Population Mitochondria Different-Phenotype (%): 88%
  Population Mitotic Cells (%): 35%
  Population Normal (%): 79%
  Population Pyknosed Nuclei (%): 57%
  Population Tubulin-Different-Phenotype (%): 91%
  Total Cell Count: 254
HEK-293T [3]; 48 h, replicate 2
  Population Apoptotic (%): 45%
  Population Fragmented Nuclei (%): 4%
  Population Healthy Nuclei (%): 56%
  Population Hoechst High Intensity Objects (%): 5%
  Population Membrane Permeable-Phenotype (%): 5%
  Population Mitochondria Different-Phenotype (%): 81%
  Population Mitotic Cells (%): 54%
  Population Normal (%): 94%
  Population Pyknosed Nuclei (%): 38%
  Population Tubulin-Different-Phenotype (%): 97%
  Total Cell Count: 197
U2OS; 0 h, replicate number 2, timepoint 0 hours
  Growth Rate: 1
U2OS; 6 h, replicate number 2, timepoint 6 hours
  Growth Rate: 0
U2OS; [7]
  Growth Rate: 1
U2OS; [8]
  Growth Rate: 0
U2OS; [9]
  Growth Rate: 0
U2OS; [10]
  Growth Rate: 1
U2OS; 24 h, replicate number 2, timepoint 24 hours
  Growth Rate: 0
HEK-293T [4]; [5]
  Growth Rate: 0
HEK-293T [4]; [6]
  Growth Rate: 0
HEK-293T [4]; [7]
  Growth Rate: 0
HEK-293T [4]; [9]
  Growth Rate: 0
HEK-293T [4]; [10]
  Growth Rate: 0

— ChEMBL document CHEMBL4689842, “EUbOPEN Chemogenomics Library wave 1” (2021)
